PubChem BioAssay
Unmarked numbers belong to inactive results. Records with an inconclusive call do not appear. The source made the active and inactive calls.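 Rule for the calls, unless noted: active = cell viability at or below a set limit in both duplicate runs, the limit being the all-compound median minus 4 SD (cut at about 23% in these data, passing the limit was not always enough); inconclusive = no clear call, values can overlap the other calls; inactive = the rest.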

Columns and labels:
[1] = S. cerevisiae growth inhibition in permissive medium (OD615), pilot counter-assay for S. cerevisiae lifespan shortening project, permissive growth control (AID 705;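 active = growth inhibition above 25% in both replicates, a cutoff set 3 SD above the mean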); conditions: OD615, 24 h, at 10 µM, hits give high values
How it was run: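 System: Engineered DeaD yeast | Buffer or medium: SC raffinose/galactose permissive medium | Incubation: Cells pre-grown 4 h, then 24 h compound exposure, 30 °C humidified | Measured by: Absorbance (optical density) at 615 nm | Read-out: Reduction in yeast growth (OD615)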

[2] = S. cerevisiae growth inhibition in restrictive medium, OD615, pilot screen, restrictive growth control, yeast lifespan reduction project (AID 706;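 active = growth inhibition above a set limit, 3 SD over mean compound inhibition, in both replicates, cut at about 43% in these data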;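 note: modified DeaD lifespan yeast strain shifted to restrictive glucose medium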); conditions: OD615, 48 h, at 10 µM, hits give high values
How it was run: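 Material: modified S. cerevisiae; Medium: glucose-based CSMM-D restrictive medium; Compound dosing: one concentration, 10 µM final, 0.25% DMSO; Incubation: 48 h compound exposure at 30 °C; Measured by: OD615.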

[3] = doxorubicin toxicity protection in MRP-1 cells – H69AR cells, CellTiter-Glo, duplicate, MRP-1 activator project, pilot screen (AID 807;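 active = viability increase at or above a cutoff of the median across tested compounds plus 3 SD, cut at about 8.5% in these data, passing the limit was not always enough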;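 note: compound pretreatment 18-22 h then 72 h combined with doxorubicin; 0% = doxorubicin alone and 100% = vehicle without doxorubicin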); conditions: H69AR viability with doxorubicin, CellTiter-Glo luminescence; at 10 µM; hits give high values
[4] = viability of HCT116 without oncogenic beta-catenin – human colon tumor cells, pilot screen (AID 823); conditions: HCT116 beta-catenin knockout viability, CellTiter-Glo, 60 h; at 10 µM; hits give low values;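 note: 0% = wells killed by 20 µM Hyamine and 100% = untreated DMSO cell wells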
[5] = viability of PTEN-null HCT116 cells – cell-based, HCT116 clonal line, CellTiter-Glo, pilot screen (AID 824;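 active = viability at or below 27.92% in each of two runs, the all-compound median minus 4 SD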;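 note: 0% = 20 µM Hyamine control and 100% = vehicle cell control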); conditions: HCT116 PTEN-deleted viability, 60 h, at 10 µM, hits give low values
[6] = RAM pathway blockade in budding yeast – dse1pr::URA3 reporter, 5-FOA selection, pilot screen (AID 869;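 active = inhibition over a set limit, the all-compound mean plus 3 SD, in both replicate runs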;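 note: 0% = DMSO wells with no growth and 100% = 10 µM 1-NA-PP1 with full growth; RAM network block rescues cells from 5-FOA so hits raise OD615 growth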); conditions: S. cerevisiae dse1pr::URA3 5-FOA growth, OD615, 2 d; at 10 µM; hits give high values; strain carries analog-sensitive mutant Cbk1 kinase
[7] = RAM signaling pathway blockade in yeast – S. cerevisiae, Pdr1DBD-CYC8 efflux-inhibited sensitized strain, primary screen (AID 1298;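 active = RAM network inhibition above 8.4% in each of two replicates, 3 SD over the compound average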;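 note: 0% = DMSO untreated cells without growth and 100% = 10 µM 1-NA-PP1 full growth; higher means more yeast growth rescued from 5-FOA killing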); conditions: S. cerevisiae cbk1-as DSE1-URA3 strain, 5-FOA growth OD615, 2 d; at 50 µM; hits give high values

Compound | growth inhibition [1] | growth inhibition [2] | viability increase [3] | viability [4] | viability [5] | inhibition [6] | RAM network inhibition [7]
Cc1sc2ncnc(Sc3nnc4sc5ccccc5n34)c2c1C | 6.21% | -2.07% | -3.97% | 55.4% | 65.2% | 2.33% | 5.95%
CC1CCN(C(=O)CNC(=O)Cn2ccc3ccccc3c2=O)CC1 | -9.29% | -0.685% | -1.73% | 98.2% | 94.1% | 0.755% | 1.67%
O=C(Nc1ccccc1)N(CCc1ccncc1)C1CCCCC1 | -7% | -2.46% | -2.85% | 97.4% | 98.9% | 1.18% | -0.83%
CC1(C)CC(=O)C2=C(C1)N(c1ccc(F)cc1)C(=O)CC2c1cccnc1 (stereo unspecified) | 0.065% | -2% | -2.17% | 95.9% | 100% | 2.41% | 5.94%
O=C(c1ccc(CS(=O)(=O)c2ccc(Br)cc2)o1)N1CCN(c2ncccn2)CC1 | -4.05% | -7.28% | -4.3% | 86.2% | 96% | 1.94% | 3.64%
COc1cccc(OCCCCSc2ncccn2)c1 | 0.33% | 4.57% | -2.94% | 93.2% | 90.2% | -0.22% | 4.14%
C=CCn1c(SCCCc2ccccc2)nc2c1c(=O)[nH]c(=O)n2C | 5.96% | 6.29% | -5.7% | 67.8% | 65.2% | 0.525% | 4.94%
CC1CCN(CC(O)COc2cccc(F)c2)CC1 (stereo unspecified) | -14.2% | -6.4% | -0.94% | 96.7% | 92.2% | -0.65% | 0.62%
CCn1c(O)c(C2=NCCCC2)c2ccccc21 | 0.575% | 11.6% | -0.12% | 95% | 102% | -0.49% | 1.14%
CN1CCN(S(=O)(=O)c2ccc(-c3ccc(S(=O)(=O)N4CCN(C)CC4)cc3)cc2)CC1 | -23.4% | -19.1% | 0.84% | 96.5% | 96.2% | 0.68% | 0.57%
CCC(C)NC(=O)C1CN(S(=O)(=O)c2ccccc2)CCN1S(=O)(=O)c1ccccc1 (stereo unspecified) | 10.9% | -6.21% | -2.53% | 97.3% | 92.9% | 0.14% | 0.57%
COc1cc(C2N(c3ccc(Cl)cc3)C(=O)C3CCCN32)cc(OC)c1OC (stereo unspecified) | -6.9% | -0.835% | -2.09% | 101% | 97.6% | 2.28% | 0.21%
CCCCC(=O)OCCNC(=O)c1cc2ccccc2oc1=O | -3.98% | -0.93% | -2.04% | 92.3% | 95.2% | 2.96% | 2.46%
Cc1noc(NS(=O)(=O)c2ccc(NC(=O)COc3ccc(Cl)cc3Cl)cc2)c1C | -2.93% | 10.8% | -0.49% | 100% | 98.6% | 2.39% | 7.51%
Cc1cc(-c2ccco2)n(CC(=O)NCCCc2ccccc2)n1 | -13.3% | -2.17% | -1.48% | 100% | 97% | 0.905% | -0.37%
Cn1c(=O)oc2cc(S(=O)(=O)N3CCCC(C(=O)N4CC=C(c5ccccc5)CC4)C3)ccc21 (stereo unspecified) | -10.7% | 8.07% | -1.04% | 80.9% | 82.1% | 1.17% | 4.97%
COc1cc(OC)cc(C(=O)NCC2CCCO2)c1 (stereo unspecified) | -7.69% | 10.1% | -1.51% | 94.6% | 91.7% | 0.465% | 0.29%
Cc1cc(NC(=O)CC(CN(C)S(=O)(=O)c2ccccc2)c2ccccc2)no1 (stereo unspecified) | -7.79% | -20.5% | -4.04% | 89.7% | 81.3% | 1.59% | 3.14%
O=C(NCCN1C(=O)C2C3C=CC(C3)C2C1=O)Nc1ccccc1 (stereo unspecified) | -8.45% | 1.35% | 0.28% | 102% | 93.2% | 0.71% | -0.05%
CS(=O)(=O)N(Cc1ccc(C(=O)NCc2ccco2)cc1)c1ccccc1 | -6.5% | -0.32% | -3.9% | 94% | 100% | -0.1% | 4.76%
Oc1ccc(-c2nc3cnccn3c2Nc2ccc3c(c2)OCCO3)cc1 | 2% | 6.18% | -6.18% | 83.7% | 83.8% | 1.58% | 7.64%
O=C(NCc1ccco1)C1CCN(c2nnc(-n3cccc3)s2)CC1 | 3.71% | -3.18% | -3.76% | 97.2% | 95.8% | 0.985% | 5.26%
CCCC(=O)Nc1nc2c(OC)ccc(OC)c2s1 | -7.39% | -5.13% | -3.01% | 93.5% | 90.3% | 2.33% | 3.64%
CCCN(CCC)S(=O)(=O)c1cc(Br)cc2c1N(C(=O)CC)CC2 | -8.33% | -21.3% | -4.77% | 65.9% | 69.7% | 0.885% | 4.71%

Compound | growth inhibition [1] | growth inhibition [2] | viability increase [3] | viability [4] | viability [5] | inhibition [6] | RAM network inhibition [7]
Cc1cc(OCC(=O)Nc2cc(-c3nn4c(C)nnc4s3)ccc2C)ccc1Cl | 2.82% | 27.5% | -0.6% | 95.6% | 82% | 2.49% | 6.32%
CC1CN(S(=O)(=O)c2ccc(Cl)c(S(=O)(=O)N3CC(C)OC(C)C3)c2)CC(C)O1 (stereo unspecified) | -13.5% | -17.1% | -0.41% | 89% | 87.1% | 4.11% | 1.17%
Cc1nnc(SCC(=O)N2CCOCC2)n1C | -6.97% | -18% | -0.95% | 106% | 101% | 2.25% | 2.02%
CC(=O)c1cc(CN2C(=O)CCC2=O)cs1 | -5.33% | -9.9% | -0.46% | 94.1% | 95.6% | 1.64% | 1.46%
CCCNc1nc2c(c(=O)[nH]c(=O)n2C)n1CCc1ccccc1 | -3.82% | 0.97% | -1.3% | 112% | 103% | 1.56% | 5.88%
CN(C(=O)c1ccc(=O)[nH]c1)C1(C(=O)NC2CCCCC2)CCCCC1 | -7.84% | -8.31% | -0.61% | 95.7% | 101% | 0.78% | 1.66%
CCCCC1CCC(c2nc(-c3cccnc3)no2)CC1 (stereo unspecified) | -7.54% | 9.22% | -0.18% | 93.5% | 88% | -1.52% | -1.92%
CCCC(=O)C1=C(O)C(C(=O)OC)C(C)(C)CC1=N (stereo unspecified) | 1.4% | -3.15% | -0.38% | 100% | 101% | 1.01% | -0.57%
Cn1c(=O)c(C(=O)Nc2ncccn2)c(O)c2ccccc21 | 39.2% (active) | 63.5% (active) | -3.95% | 87.1% | 89.5% | 0.475% | -1.44%
Cc1nn(Cc2ccccc2)c(N)c1C#N | -2.69% | 1.22% | 0.68% | 107% | 98.3% | 1.58% | 5.62%
COc1cccc(NC(=O)Nc2nnc(N3CCCCC3C)s2)c1 (stereo unspecified) | -2.52% | -11.5% | -4.53% | 88.8% | 97.8% | 1.83% | 4.22%
Cc1ccc(N(C(=O)CC2NC(=O)NC2=O)C2(C(=O)NC3CCCC3)CCCCC2)cc1 (stereo unspecified) | -9.96% | -19.7% | -1.56% | 95.2% | 93.7% | -0.23% | 3.14%
Cc1ccc(-c2nn(-c3ccccc3)cc2C(=O)N2CCOCC2)cc1 | -8.14% | -8.34% | -2.21% | 97.5% | 89% | 0.805% | 12.4%
c1ccc(OCCOCCSc2ncccn2)cc1 | 1.54% | -1.09% | 2.36% | 101% | 98.4% | 0.395% | 3.21%
CCN(CC)S(=O)(=O)c1ccc(C(=O)C(C#N)c2ccccn2)cc1 (stereo unspecified) | -12.8% | -19.5% | 1.28% | 95.3% | 102% | 0.455% | 5.32%
O=C(Nc1ccc(N2CCCC2)c(Cl)c1)c1ccc(Br)o1 | 3.44% | 17% | -4.13% | 78.2% | 79.2% | 0.885% | 3.68%
Cc1ccccc1NC(=O)C1CC(Cl)=CCC1C(=O)O (stereo unspecified) | -2.29% | -0.385% | -0.5% | 101% | 96.9% | 1.52% | 6.8%
O=C(Nc1ccccc1O)c1ccccc1O | -9.29% | 2.25% | -3.07% | 75.1% | 63.3% | -0.42% | -1.84%
O=C(COc1ccc(S(=O)(=O)NC2CCCCC2)cc1)N1CCN(c2ccc(F)cc2)CC1 | -6.21% | -0.445% | -0.23% | 65.5% | 67.1% | -0.725% | 3.14%
O=C1CSC(=S)N1Cc1cccnc1 | -15.3% | 16.2% | -8.48% | 8.06% (active) | 9.45% (active) | 0.82% | -0.15%
COc1cc2[nH]c(=O)n(CCCC(=O)NCCc3ccccc3)c(=O)c2cc1OC | -4.08% | -7.02% | -3.37% | 99% | 94.5% | 3.42% | 2.87%
Cc1csc2nc(CNS(=O)(=O)c3ccc4c(c3)CCCC4)cn12 | -17.5% | 0.8% | -0.44% | 101% | 93.2% | 1.17% | 0.48%
O=C(c1ccc(NC2=NC3CS(=O)(=O)CC3S2)cc1)N1CCc2ccccc2C1 (stereo unspecified) | -0.26% | 11.2% | -0.55% | 109% | 106% | 1.67% | 5.69%
CCOC(=O)C1CCCN(C(=O)c2cn(CC)c3ccc(S(=O)(=O)N(C)C)cc3c2=O)C1 (stereo unspecified) | -5.92% | -15.5% | -0.67% | 108% | 102% | 0.85% | 0.1%
